This is an account of results in ChEMBL document CHEMBL1132283, “Further studies on the Dmt-Tic pharmacophore: hydrophobic substituents at the C-terminus endow delta antagonists to manifest mu agonism or mu antagonism” (J Med Chem, 1999).

Where a SMILES comes first, the peptide text is derived from it. [ ]: non-standard residue; d: D form. The star is where a group is joined. Dmt = Cc1cc(O)cc(C)c1C[C@H](N)C(=O)O; Tic = O=C(O)[C@@H]1Cc2ccccc2CN1; NHtBu = CC(C)(C)N*; NHNH2 = NN*

For assay [1], the target named is T1, Opioid receptors; mu & delta (Rattus norvegicus) (UniProt P33533+P33535). As to the kind of experiment: Agonist activity ratio (Ki of mu receptors compared to Ki of delta receptors). It counts as functional.
T1 sequence (P33533 whole entry, looked up): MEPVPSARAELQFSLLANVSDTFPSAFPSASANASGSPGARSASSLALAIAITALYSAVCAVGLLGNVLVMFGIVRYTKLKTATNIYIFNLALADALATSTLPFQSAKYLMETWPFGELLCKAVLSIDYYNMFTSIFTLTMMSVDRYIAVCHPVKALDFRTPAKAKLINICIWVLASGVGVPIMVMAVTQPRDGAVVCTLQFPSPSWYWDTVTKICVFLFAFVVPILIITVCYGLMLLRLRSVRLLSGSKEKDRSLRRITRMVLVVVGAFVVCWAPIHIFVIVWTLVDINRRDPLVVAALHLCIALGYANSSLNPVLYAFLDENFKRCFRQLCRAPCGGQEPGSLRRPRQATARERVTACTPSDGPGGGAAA
T1 sequence (P33535 whole entry, looked up): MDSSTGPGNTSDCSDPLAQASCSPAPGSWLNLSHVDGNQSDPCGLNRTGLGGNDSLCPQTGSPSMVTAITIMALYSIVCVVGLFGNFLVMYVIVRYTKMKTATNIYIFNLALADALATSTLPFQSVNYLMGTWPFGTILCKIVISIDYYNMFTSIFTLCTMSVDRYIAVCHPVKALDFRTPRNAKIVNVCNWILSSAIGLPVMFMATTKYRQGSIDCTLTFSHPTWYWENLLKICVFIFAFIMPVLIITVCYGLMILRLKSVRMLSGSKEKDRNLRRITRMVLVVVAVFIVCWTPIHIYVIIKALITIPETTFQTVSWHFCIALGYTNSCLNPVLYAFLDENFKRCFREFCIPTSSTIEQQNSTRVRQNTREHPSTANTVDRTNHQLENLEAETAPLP
For assay [2], the species on record is Cavia porcellus. Kind of assay: Antagonistic functional bioactivity against […]-receptor from guinea pig ileum(GPI). The following applies: for Kb: read-out: pA2 (converted).
Assay [3] concerns the target T1, Opioid receptors; mu & delta (Rattus norvegicus). Kind of assay: Antagonistic activity ratio (Ki of mu receptors compared to Ki of delta receptors). It counts as functional.
Assay [4] is filed under the species Mus musculus. Kind of assay: Antagonistic functional bioactivity against delta-receptor from mouse vas deferens(MVD). The settings on record: for Kb: read-out: pA2 (converted).
Assay [5] deals with T2, Delta-type opioid receptor (Rattus norvegicus, UniProt P33533). As to the kind of experiment: Binding affinity at Opioid receptor delta 1 from rat brain synaptosomal preparations by [3H]N,N-(Me)2-Dmt-Tic-OH displacement. Summed up: (§1)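 Nonspecific binding was set with 2 μM unlabeled peptide, followed by GF/C filtration. Duplicates at 5–9 doses, ≥3 preparations; Ki by Cheng–Prusoff, mean ± SEM.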
T2 sequence (P33533 whole entry): as the sequence (P33533 whole entry, looked up) above

Assay [6] deals with T2, Delta-type opioid receptor. As to the kind of experiment: Binding affinity at Opioid receptor delta 1 from rat brain synaptosomal preparations by H-Dmt-Tic-OH displacement.
Assay [7] has as its target Mu-type opioid receptor (Rattus norvegicus, UniProt P33535). As to the kind of experiment: Binding affinity at Opioid receptor mu 1 from rat brain synaptosomal preparations by [3H]DAGO displacement. Put shortly:
as §1

The species entered for assay [8] is Mus musculus. Kind of assay: Antagonistic functional bioactivity against delta-receptor from mouse vas deferens(MVD). The settings on record: for Kb: read-out: pA2 (converted).
The species named for assay [9] is Cavia porcellus. As to the kind of experiment: Antagonistic functional bioactivity against […]-receptor from guinea pig ileum(GPI).

Chain of Mu-type opioid receptor (P33535 whole entry): as the sequence (P33535 whole entry, looked up) above

As a reminder, the EC50 is the midpoint of the concentration-response curve. Low values mean higher potency in that assay, high ones lower potency in that assay. On to `Cc1cc(O)cc(C)c1C[C@H](N)C(=O)N1Cc2ccccc2C[C@H]1C(=O)NC(C)(C)C` (H-[Dmt]-[Tic]-NHtBu), for which, in assay [1], the Ratio came to 14. This compound also yielded an EC50 in [2] of 1040 nM. For the same compound, in assay [3], the Ratio was 6. Also, in assay [4], the Ke is listed as 1.74 nM and the Kb is 5.75 nM.

For `Cc1cc(O)cc(C)c1C[C@H](N)C(=O)N1Cc2ccccc2C[C@H]1CC(=O)O`, the EC50 in assay [2] was more than 10000 nM. Moreover, in assay [4], the Ke is recorded as 1.41 nM and the Kb is 1.58 nM.

Consider `CNC(=O)[C@H](C)NC(=O)[C@@H]1Cc2ccccc2CN1C(=O)[C@@H](N)Cc1c(C)cc(O)cc1C` (H-[Dmt]-[Tic]-Ala-NHMe), for which the Ratio in assay [1] was determined as 100; in [3] it was 47. Also, the figures for the EC50 in [2] and in [4] were 290 nM and 1290 nM, respectively.

With `COC(=O)[C@H](C)NC(=O)[C@@H]1Cc2ccccc2CN1C(=O)[C@@H](N)Cc1c(C)cc(O)cc1C` (H-[Dmt]-[Tic]-Ala-OMe), the Ratio in assay [1] amounted to 48; in assay [3], 83.

Regarding `Cc1cc(O)cc(C)c1C[C@@H](C(=O)N1Cc2ccccc2C[C@H]1C(=O)O)N1CCCCC1`, the Ratio in assay [1] was 1730. Moreover, in assay [2], the half-maximal effective concentration (EC50) was more than 10000 nM. Besides, the Ratio in assay [3] turned out to be 2760. Besides, in [4], the Ke came to 49 nM and the Kb was 49 nM.

Consider `CNC(=O)[C@@H]1Cc2ccccc2CN1C(=O)[C@@H](N)Cc1c(C)cc(O)cc1C` (H-[Dmt]-[Tic]-NHMe), for which, in assay [2], the EC50 is more than 10000 nM, the Ke is reported as 1.15 nM and the Kb is 1150 nM. In assay [4], this compound returned an EC50 of 21200 nM and a Ke of more than 10000 nM.

Broadly, the Ki is a measure of affinity in units of concentration, obtained from inhibition or displacement. Read a high Ki as lower affinity. As for `Cc1cc(O)cc(C)c1C[C@H](N)C(=O)N1Cc2ccccc2C[C@H]1C(=O)NC12C[C@H]3C[C@@H](C1)C[C@@H](C2)C3`, the results for the Ratio in assay [1] and in [3] were 3 and 0.8, respectively. For the same compound, the values for the EC50 in [2] and in assay [4] were 36 nM and 870 nM, respectively. In addition, the Ki in assay [5] worked out at 0.26 nM; in assay [6] it was 1.01 nM; in [7] it was 0.76 nM. Moreover, the Ke in assay [4] was more than 10000 nM.

Take `Cc1cc(O)cc(C)c1C[C@H](N)C(=O)N1Cc2ccccc2C[C@H]1C(=O)NN` (H-[Dmt]-[Tic]-NHNH2): the Ratio is 86 in assay [1] and 2 in assay [3].

As for `Cc1cc(O)cc(C)c1C[C@H](N)C(=O)N1Cc2ccccc2C[C@H]1C(=O)N[C@@H](C)C(=O)NC(C)(C)C` (H-[Dmt]-[Tic]-Ala-NHtBu), the Ratio in [1] came to 61; in [3] it was 48. The same compound registered an EC50 in [2] of more than 10000 nM. The Kb in assay [2] was 174 nM; in assay [4], 0.692 nM. In [4], this compound displayed a Ke of 0.69 nM.

As to `COC(=O)[C@@H]1Cc2ccccc2CN1C(=O)[C@@H](N)Cc1c(C)cc(O)cc1C` (H-[Dmt]-[Tic]-OMe), the Ratio in assay [1] is 44; in assay [3], 0.8.

In the case of `Cc1cc(O)cc(C)c1C[C@@H](C(=O)N1Cc2ccccc2C[C@H]1C(=O)O)N1CCCC1`, the Ratio worked out at 502 in assay [1] and 573 in [3]. This compound showed an EC50 in [2] of more than 10000 nM. In addition, the Ke in assay [4] was determined as 121 nM. Besides, in assay [4], the Kb is 126 nM.

Consider `Cc1cc(O)cc(C)c1CC(CN)C(=O)N1Cc2ccccc2C[C@H]1C(=O)O` (stereo not given in full), for which the results for the Ratio in assay [1] and in [3] were 155 and 4, respectively.

Consider `Cc1cc(O)cc(C)c1C[C@@H](C(=O)N1Cc2ccccc2C[C@H]1C(=O)NC(C)(C)C)N(C)C`, for which, in [2], the EC50 is more than 10000 nM, the Ke stood at 0.3 nM and the Kb was 302 nM. Moreover, in [4], the Ke worked out at 14.1 nM and the Kb was 14.1 nM.

Regarding `Cc1cc(O)cc(C)c1C[C@H](N)C(=O)N1Cc2ccccc2C[C@@H]1C(=O)NC12C[C@H]3C[C@@H](C1)C[C@@H](C2)C3`, the Ratio in assay [1] was found to be 0.01; in [3] it was 0.004. In addition, the EC50 in assay [2] amounted to 1680 nM. For the same compound, the inhibition constant (Ki) in assay [5] came to 24.5 nM; in assay [6], 70.3 nM; in assay [7], 0.26 nM. Further, the Ke in assay [4] is more than 10000 nM.

Regarding `CNC(=O)[C@@H]1Cc2ccccc2CN1C(=O)[C@H](Cc1c(C)cc(O)cc1C)N(C)C`, in assay [1], the Ratio worked out at 669. Besides, in assay [2], the EC50 was more than 10000 nM, the Ke is listed as 0.39 nM and the Kb is 389 nM. Further, the Ratio in assay [3] was found to be 1270. In assay [4], the Ke turned out to be 0.41 nM and the Kb was 0.407 nM.

Take `Cc1cc(O)cc(C)c1C[C@@H](C(=O)N1Cc2ccccc2C[C@H]1C(=O)NC12C[C@H]3C[C@@H](C1)C[C@@H](C2)C3)N(C)C`: the Ratio in assay [1] turned out to be 7; in assay [3], 9. This compound came in with an EC50 in [2] of 16 nM. Further, the Ki in assay [5] is 0.16 nM; in [6] it was 0.12 nM; in assay [7], 1.12 nM. For the same compound, the Ke in assay [4] was 0.87 nM. For the same compound, in assay [4], the Kb was 0.871 nM.

The compound `Cc1cc(O)cc(C)c1C[C@H](N)C(=O)N1Cc2ccccc2C[C@H]1C(=O)N[C@@H](C)C(=O)NC12C[C@H]3C[C@@H](C1)C[C@@H](C2)C3` yielded an EC50 in [2] of 1000 nM. Further, the figures for the Ki in assay [5], in [6] and in assay [7] were 0.073 nM, 0.04 nM and 2.52 nM, respectively. Further, in [4], the Ke was 0.51 nM. The Kb in [4] was 0.513 nM.

`Cc1cc(O)cc(C)c1C[C@H](N)C(=O)N1Cc2ccccc2C[C@H]1C(=O)Nc1nn[nH]n1`: the Ratio in [1] was found to be 53. Further, the Ratio in assay [3] is 4. Moreover, in assay [8], the Ke is recorded as 36.3 nM and the Kb is 36.3 nM. This compound also displayed an EC50 in assay [9] of 8200 nM.

With `Cc1cc(O)cc(C)c1C[C@@H](C(=O)N1Cc2ccccc2C[C@@H]1C(=O)NC12C[C@H]3C[C@@H](C1)C[C@@H](C2)C3)N(C)C`, the Ratio in assay [1] stood at 0.36; in [3] it was 0.42. Besides, in [2], the half-maximal effective concentration (EC50) is 4480 nM. Also, the Ki was found to be 140 nM in [5], 120 nM in [6] and 50.5 nM in assay [7]. Besides, the Ke in assay [4] was 128 nM. The Kb in assay [4] is 123 nM.

As for `Cc1cc(O)cc(C)c1C[C@@H](C(=O)N1Cc2ccccc2C[C@H]1C(=O)O)n1cccc1`, in assay [1], the Ratio amounted to 338. The Ratio in assay [3] is 562. Besides, in assay [8], the Ke worked out at 408 nM and the Kb was 407 nM. The compound further returned an EC50 in assay [9] of more than 10000 nM.
